Bioassay records as filed in PubChem BioAssay.
S1P3 ag: activates the human S1P3 receptor | S1P3 NFAT-BLA reporter cells, agonism, FRET ratio; relative to 1 µM S1P, basal subtracted | 0.1% of 60,000 active | Q99500 | AID 373 | activation, % at 4.5 µM;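 active = activation above the screen-wide mean plus 3 SD, cut at about 4.5% in these data, passing the limit was not always enough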
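Measure – % activation relative to 1 µM S1P (100%), per plate · System – stable CHO line with human S1P3, Gα16, NFAT-BLA reporter · Timing – cells plated overnight, compound 4 h 37 °C, substrate 2 h RT · Technique – fluorescent BLA substrate, ex 405 nm, em 460/535 nm ratio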
HTR1E antagonist: blocks the human 5-HT1E serotonin receptor; CHO 5-HT1E Ga15 NFAT-bla reporter, FRET, antagonist; inhibition, % at 6 µM; 0.99% of 65,000 active;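 active = inhibition above a set limit, the mean inhibition across every tested compound plus 3 SD, cut at about 29% in these data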;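 also: signal is the 460 over 535 nm emission ratio of beta-lactamase substrate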
5-HT1A blocker: antagonists of human 5-HT1a serotonin receptor; P08908; CHO 5-HT1a Ga15 NFAT-bla reporter, antagonist mode; inhibition, % at 10 µM; 0.68% of 62,000 active; AID 612;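 active = inhibition above the mean of all tested compounds plus 3 SD, cut at about 43% in these data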;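 also: receptor stimulated by 5-CT agonist at 100 nM near EC80; beta-lactamase reporter measured by ratiometric fluorescence of a cleavable substrate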
S1P1 ag-PAM: activates or potentiates agonism at human S1P1 receptor; P21453; S1P1 CRE-bla cells, forskolin, beta-lactamase FRET, potentiator mode; S1P1 agonist co-added at EC20, 2 nM; 100% = saturating reference agonist, 0% = basal; activation, % at 9.5 µM; 0.57% of 56,000 active;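 active = activation above a cutoff set at the mean activation of all tested compounds plus 3 SD, cut at about 54% in these data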;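 also: forskolin at 4 µM as EC80 and the EC20 agonist is SEW2871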
Target sequence (P21453 whole entry, looked up): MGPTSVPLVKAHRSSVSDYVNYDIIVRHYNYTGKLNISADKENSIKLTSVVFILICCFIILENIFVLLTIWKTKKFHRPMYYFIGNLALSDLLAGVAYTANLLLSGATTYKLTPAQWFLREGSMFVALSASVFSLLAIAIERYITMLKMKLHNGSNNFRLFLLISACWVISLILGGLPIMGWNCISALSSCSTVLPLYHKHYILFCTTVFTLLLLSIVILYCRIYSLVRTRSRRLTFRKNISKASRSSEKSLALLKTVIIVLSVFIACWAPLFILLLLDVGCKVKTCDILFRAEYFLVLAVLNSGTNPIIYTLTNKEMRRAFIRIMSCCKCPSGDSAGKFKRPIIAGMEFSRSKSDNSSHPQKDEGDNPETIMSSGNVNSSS
5HT1a ag: agonists of human 5-HT1a serotonin receptor. CHO 5-HT1a Ga15 NFAT-bla reporter, FRET ratio; 0% basal, 100% maximal reference agonist. P08908. 0.56% of 65,000 active. activation, % at 10 µM. AID 567;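 active = activation above the screen-wide mean activation plus 3 SD, cut at about 19% in these data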
HTR1E agonist: activates the human 5-HT1E serotonin receptor. P28566. CHO 5-HT1E Ga15 NFAT-bla reporter, FRET; 0% DMSO wells, 100% control agonist wells. activation, % at 6 µM. 0.69% of 65,000 active;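 active = activation above a set limit, the screen-wide mean activation plus 3 SD, cut at about 8.5% in these data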
Numbers stand for hits; - = inactive; . = no result shown. Shown are actives, neighbours in structure and some others; about 3% of the full set was active somewhere.

SMILES | S1P3 ag | HTR1E antagonist | 5-HT1A blocker | S1P1 ag-PAM | 5HT1a ag | HTR1E agonist
CCOc1ccccc1NC(=O)CN(c1cc(C)cc(C)c1)S(=O)(=O)c1c(C)noc1C | - | - | - | - | - | -
CC(=O)c1ccc(N2CCN(C(=O)c3ccc(OCc4c(C)noc4C)cc3)CC2)cc1 | - | - | - | - | - | -
Fc1cccc(-c2cc3nc4c(c(N5CCC6(CC5)OCCO6)n3n2)CCCC4)c1 | . | - | - | . | - | -
COc1ccc(C2(O)CCN(CCCCOc3ccccc3)CC2)cc1 | - | - | 67 | - | - | -
Cc1cccc(N=c2oc3cc(O)ccc3cc2C(N)=O)c1 | - | - | - | - | 63.6 | 24.1
Cc1cc(C(=O)Nc2c(F)cc(F)cc2Br)no1 | - | - | - | - | - | -
CCc1nc(NCc2ccco2)c2oc3ccccc3c2n1 | . | 34.2 | - | . | - | -
COC(=O)c1cc2sccc2n1CC(=O)N1CCCc2ccccc21 | - | - | - | - | - | -
CCC(CC)c1nc2cc(OC)c(OC)cc2c(=O)o1 | - | - | . | - | - | 35.0
Cc1nn(Cc2nc(-c3cccs3)no2)c(C)c1Br | - | - | - | - | - | -
Cc1cc(-c2ccccc2N)n[nH]1 | - | - | - | - | - | -
NC(=O)C1CCC(NC(=O)OCc2ccccc2)CC1 (stereo not given) | - | - | - | - | - | -
CCN(C(=O)c1c(OC)cccc1OC)c1nnc(-c2cccnc2)s1 | - | - | - | - | - | -
CC(C)Cn1c(=O)c(C(=O)Nc2ccccc2S(N)(=O)=O)c(O)c2ccccc21 | - | - | - | 120 | - | -
CCN(C(=O)C1CCCCC1)c1nnc(-c2cccnc2)s1 | - | - | - | 99.0 | - | -
Clc1ccc(Cn2ncc3c(N4CCCCC4)ncnc32)cc1 | - | 34 | - | - | - | -
COc1ccc(CN(C(=O)CSc2nnc(-c3ccc(F)cc3)o2)c2ccc(F)cc2)cc1 | - | - | - | - | - | -
COc1cccc2cc(C(=O)NCC3CCCO3)c(=O)oc12 (stereo not given) | . | - | - | . | - | -
CCc1cc2c(=O)c(-c3nc4ccccc4n3C)c(COCC(=O)O)oc2cc1O | - | - | - | - | - | -
CCc1ccc2oc(-c3cc(N)cc(C)c3O)nc2c1 | - | - | - | 64.7 | - | -
Oc1c(CN2CCN(c3ccccn3)CC2)cc(Cl)c2cccnc12 | - | 54.5 | 54.0 | - | - | -
CC1CCN(C(=O)CN2C(=O)c3ccccc3S2(=O)=O)CC1 | - | - | - | - | 37.9 | -
COc1cc(C2C(C#N)=C(N)Oc3cc(N)ccc32)cc(OC)c1OC (stereo not given) | - | 56.9 | . | - | - | -
C=CCn1c(=O)c2ccccc2n2c(SCC(=O)c3ccccc3)nnc12 | - | - | - | - | - | -
CCCn1c(=O)c2ccccc2n2c(SCN3C(=O)c4ccccc4C3=O)nnc12 | - | - | - | - | - | -
SMILES | S1P3 ag | HTR1E antagonist | 5-HT1A blocker | S1P1 ag-PAM | 5HT1a ag | HTR1E agonist
Nc1nc(-c2ccccc2)nc(-c2ccccc2O)n1 | - | - | 51 | - | - | -
c1ccc(Nc2nc(-c3cccs3)cs2)nc1 | - | - | - | - | - | -
CCn1c2ccccc2c2nnc(SCN3C(=O)c4ccccc4C3=O)nc21 | - | 38.5 | - | . | - | -
CN(C)c1cc(-c2ccccc2)nc(N)n1 | - | - | - | - | - | -
Cc1cc(C)nc(SCC(=O)Nn2cnnc2)n1 | - | - | - | - | - | -
c1ccc(CNc2ncnc3ccccc23)cc1 | - | - | - | 105.7 | - | -
CCc1nc(SCCO)c2oc3ccccc3c2n1 | - | 32.6 | - | - | - | -
OCCN(CCO)c1ncnc2c1sc1nc(N3CCOCC3)c3c(c12)CCCC3 | - | 30.7 | . | - | - | -
Cc1c(C(=O)OCc2ccccc2)[nH]c2c1C(=O)CC(c1ccco1)C2 (stereo not given) | - | 84.2 | 58.0 | - | - | -
CCN(Cc1ccccc1)C(c1cccs1)c1nnnn1C1CCCCC1 (stereo not given) | - | - | 43.9 | - | - | -
Cc1ccc2[nH]c3c(NCc4ccco4)ncnc3c2c1 | - | - | - | 65.0 | - | -
COc1ccc(CN2CCN(c3ccccn3)CC2)c(OC)c1 | - | - | - | - | - | 10.8
CC(C)(C)n1nnnc1C(c1ccccc1F)N(Cc1ccco1)CC1CCCO1 (stereo not given) | - | - | - | - | - | -
CCC1CCCCN1C(=O)CSc1nnc(-c2c[nH]c3ccccc23)o1 (stereo not given) | - | - | - | 78.7 | - | -
COCc1cc(CN2CCCC2)c(O)c2ncccc12 | - | - | - | - | - | -
CCCn1c(=O)c2ccccc2n2c(SCc3c(C(=O)OCC)oc4ccccc34)nnc12 | 12.7 | - | - | - | - | -
O=C(CN1CCN(c2nc(-c3ccccc3)cs2)CC1)Nc1ccc2c(c1)OCO2 | - | - | - | - | - | -
COCc1[nH]nc2c1C(c1ccc(OC)cc1)C(C#N)=C(N)O2 (stereo not given) | - | - | . | - | - | -
OCCN1CCN(c2ncnc3c2sc2nc(N4CCOCC4)c4c(c23)CCC4)CC1 | . | - | - | . | - | -
CCOC(=O)c1cn(-c2ccccc2)nc1-c1ccncc1 | - | - | - | - | - | -
CCOC(=O)CC1=C(C(=O)OCC)C(c2ccc(C)o2)C(C#N)=C(N)O1 (stereo not given) | - | 35.0 | 52.6 | - | - | -
COc1ccc(CN2CCN(c3ncccn3)CC2)c(OC)c1 | - | - | - | - | - | -
c1ccc(CNC2=NCCCCC2)cc1 | - | - | - | - | - | 12.8
Cc1nc2oc3c(NCc4ccccc4)ncnc3c2c2c1COC(C)(C)C2 | - | - | - | - | - | -
Nc1nc2ccc(Oc3ccccc3)cc2s1 | - | - | - | - | - | -
Cc1ccc(S(=O)(=O)Nc2cccc3ncccc23)s1 | - | 81 | 64 | - | - | -
Cc1nnc(SCC(=O)N2CCN(S(=O)(=O)c3ccc(Cl)cc3)CC2)n(N)c1=O | - | - | - | - | - | 24.4
CCOC(=O)c1ccccc1NC(=O)Cn1c(-c2nonc2N)nc2ccccc21 | - | 74 | 80 | - | - | -
NC(=O)C1CCN(C(=O)CN2C(=O)c3ccccc3S2(=O)=O)CC1 | - | - | - | - | - | -
